In ChEMBL document CHEMBL1240471, “Synthesis and anticancer activity of chromone-based analogs of lavendustin A” (Eur J Med Chem, 2010):
≈ marks a conversion by molar mass, not a printed value.

Experiments:
Format in all cases: functional, cell-based
A-431 = assay: Growth inhibition of human A431 cells after 72 hrs by SRB assay; details: A-431, 72 h
Procedure, shortened: (§1)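 Cells were seeded at 5 × 10³ cells/well in 96-well plates. Various sample concentrations were added in triplicate, and plates were incubated for 72 h at 37 °C in 5% CO₂. Optical density was read at 520 nm. GI₅₀ was taken as the concentration inhibiting cell growth by 50%.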

SK-OV-3 = assay: Growth inhibition of human SKOV3 cells after 72 hrs by SRB assay; details: SK-OV-3, 72 h
KB = assay: Growth inhibition of human KB cells after 72 hrs by SRB assay; procedure, shortened: as §1
SK-MEL-2 = assay: Growth inhibition of human SK-MEL-2 cells after 72 hrs by SRB assay; details: SK-MEL-2, 72 h; procedure, shortened: as §1
HCT-15 = assay: Growth inhibition of human HCT15 cells after 72 hrs by SRB assay; details: HCT-15, 72 h; procedure, shortened: as §1
A549 = assay: Growth inhibition of human A549 cells after 72 hrs by SRB assay; details: A549, 72 h
Procedure, shortened: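 A-549 cells were seeded at 2 × 10³ cells/well. Various sample concentrations were tested in triplicate over 72 h at 37 °C under 5% CO₂. Absorbance was read at 520 nm. GI₅₀ was assigned as the concentration giving 50% growth inhibition.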

Row | IC50 (A-431) | IC50 (SK-OV-3) | IC50 (KB) | IC50 (SK-MEL-2) | IC50 (HCT-15) | IC50 (A549) | Structure (SMILES)
1 | 19.5 µg/mL (≈ 50.6 µM) | 19 µg/mL (≈ 49.2 µM) | 15.1 µg/mL (≈ 39.2 µM) | 17.8 µg/mL (≈ 46.1 µM) | 11.3 µg/mL (≈ 29.4 µM) | 11.9 µg/mL (≈ 30.9 µM) | Cc1cc(=O)c2ccc(O)c(CN(Cc3ccccc3)Cc3ccccc3)c2o1
2 | 18.5 µg/mL (≈ 46.3 µM) | 21.6 µg/mL (≈ 54 µM) | 14.5 µg/mL (≈ 36.3 µM) | 17.4 µg/mL (≈ 43.5 µM) | 11.7 µg/mL (≈ 29.3 µM) | 12.3 µg/mL (≈ 30.9 µM) | Cc1cc(=O)c2ccc(O)c(CN(CCc3ccccc3)Cc3ccccc3)c2o1
3 | 25.2 µg/mL (≈ 58.7 µM) | 65 µg/mL (≈ 151 µM) | 16.1 µg/mL (≈ 37.4 µM) | 19.9 µg/mL (≈ 46.4 µM) | 15.8 µg/mL (≈ 36.8 µM) | 16.6 µg/mL (≈ 38.7 µM) | COc1ccc(CCN(Cc2ccccc2)Cc2c(O)ccc3c(=O)cc(C)oc23)cc1
4 | 61 µg/mL (≈ 137 µM) | > 100 µg/mL | 10.8 µg/mL (≈ 24.4 µM) | 74.1 µg/mL (≈ 167 µM) | 7.68 µg/mL (≈ 17.3 µM) | 9.92 µg/mL (≈ 22.3 µM) | Cc1cc(=O)c2ccc(O)c(CN(CCc3ccccc3)Cc3ccc([N+](=O)[O-])cc3)c2o1

Further lines, the molecule ahead of its results:

Row | Structure (SMILES) | IC50 (A-431) | IC50 (SK-OV-3) | IC50 (KB) | IC50 (SK-MEL-2) | IC50 (HCT-15) | IC50 (A549)
5 | COc1ccc(CN(Cc2ccccc2)Cc2c(O)ccc3c(=O)cc(C)oc23)cc1 | 44.7 µg/mL (≈ 108 µM) | 24.5 µg/mL (≈ 59.1 µM) | 42.7 µg/mL (≈ 103 µM) | 78.6 µg/mL (≈ 189 µM) | 10.7 µg/mL (≈ 25.8 µM) | 14.1 µg/mL (≈ 34 µM)
6 | COc1ccc(CCN(Cc2ccccc2)Cc2c(O)ccc3c(=O)cc(C)oc23)cc1OC | > 100 µg/mL | 41.7 µg/mL (≈ 90.7 µM) | 24.3 µg/mL (≈ 53 µM) | 21.9 µg/mL (≈ 47.6 µM) | 31.5 µg/mL (≈ 68.5 µM) | 26.1 µg/mL (≈ 56.8 µM)
7 | CCN(Cc1ccc(OC)cc1)Cc1c(O)ccc2c(=O)cc(C)oc12 | 41.9 µg/mL (≈ 119 µM) | 57.5 µg/mL (≈ 163 µM) | 47.4 µg/mL (≈ 134 µM) | 60.3 µg/mL (≈ 171 µM) | 22.4 µg/mL (≈ 63.5 µM) | 38.7 µg/mL (≈ 110 µM)
8 | COc1ccc(CN(Cc2ccc([N+](=O)[O-])cc2)Cc2c(O)ccc3c(=O)cc(C)oc23)cc1 | > 100 µg/mL | > 100 µg/mL | 24.4 µg/mL (≈ 53 µM) | > 100 µg/mL | 28.6 µg/mL (≈ 62.1 µM) | 24.5 µg/mL (≈ 53.1 µM)
9 | COc1ccc(CN(Cc2ccc3ccccc3c2)Cc2c(O)ccc3c(=O)cc(C)oc23)cc1 | 16.4 µg/mL (≈ 35.2 µM) | > 100 µg/mL | 17.6 µg/mL (≈ 37.8 µM) | > 100 µg/mL | 6.89 µg/mL (≈ 14.8 µM) | 6.01 µg/mL (≈ 12.9 µM)
10 | COc1ccc(CN(Cc2ccc(OC)cc2)Cc2c(O)ccc3c(=O)cc(C)oc23)cc1 | 38.9 µg/mL (≈ 87.3 µM) | > 100 µg/mL | 17.8 µg/mL (≈ 39.9 µM) | 31.6 µg/mL (≈ 71 µM) | 53.7 µg/mL (≈ 121 µM) | 62.5 µg/mL (≈ 140 µM)
11 | CCN(CCc1ccccc1)Cc1c(O)ccc2c(=O)cc(C)oc12 | > 100 µg/mL | > 100 µg/mL | 32.6 µg/mL (≈ 96.6 µM) | 57.5 µg/mL (≈ 171 µM) | 43.2 µg/mL (≈ 128 µM) | 32.7 µg/mL (≈ 96.8 µM)
12 | COc1ccc(CN(CCc2ccccc2)Cc2c(O)ccc3c(=O)cc(/C=C/c4ccccc4)oc23)cc1 |  |  | 35 µg/mL (≈ 67.6 µM) | > 100 µg/mL | 49.4 µg/mL (≈ 95.4 µM) | 17.9 µg/mL (≈ 34.6 µM)
